Source: ChEMBL document CHEMBL1122314, “Acute effects of alkylating agents on canine renal function: specifically designed synthetic maleimides” (J Med Chem, 1983)
Calls of active or inactive are those of the source. The calls are words filed in the database; no cut-off is given here.

Key:
Canis familiaris [1] = assay: The changes in canine renal function that were monitored over the 2-h interval following 20 umol/kg renal arterial administration; no change; assay type: functional, organism-based; settings: Canis lupus familiaris
[2] = Half life period with Glutathione (GSH); activity expressed in terms of rx, no rx means no reaction; assay type: ADME
[3] = Half life period with L-Lys; activity expressed in terms of rx, no rx means no reaction; assay type: ADME
Canis familiaris [4] = assay: The changes in canine renal function that were monitored over the 2-h interval following 20 umol/kg renal arterial administration; NC=no change; assay type: functional, organism-based; settings: Canis lupus familiaris
Canis familiaris [5] = assay: The changes in canine renal function that were monitored over the 2-h interval following 73 umol/kg intravenous administration.; assay type: functional, Canis lupus familiaris
Method in brief: (§1)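 Dogs received the maleimide into the jugular vein at 73.0 or 146 µmol/kg over 10 min, dissolved in 0.9% saline with an equivalent amount of NaHCO3. Urine was collected in 10-min periods for 2 h. Read-outs were urine flow, urinary pH, GFR (inulin clearance), and Na, K (flame photometry) and Cl excretion. Each value is the change from the immediately preceding pretreatment period, analysed by Dunnett's test.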

Canis familiaris [6] = assay: The changes in canine renal function that were monitored over the 2-h interval following 146 umol/kg intravenous administration.; assay type: functional, Canis lupus familiaris; method in brief: as §1

SMILES | Change (Canis familiaris [1]) | also measured
CC1=C(C)C(=O)N(c2ccc(C(=O)O)cc2)C1=O | inactive | 
CC1=CC(=O)N(c2ccc(C(=O)NCC(=O)O)cc2)C1=O | inactive | 
CC1=C(C)C(=O)N(c2ccc(C(=O)NCC(=O)O)cc2)C1=O | inactive | T1/2 [2]: No RX; T1/2 [3]: No RX
O=C(O)c1ccc(N2C(=O)C=CC2=O)cc1 | inactive | 
O=C(O)CNC(=O)c1ccc(N2C(=O)C=CC2=O)cc1 |  | Change (Canis familiaris [4]): inactive; Change (Canis familiaris [5]): ~-5
CC1=CC(=O)N(c2ccc(C(=O)O)cc2C)C1=O | inactive | Change (Canis familiaris [6]): 5
CC1=CC(=O)N(c2ccc(C(=O)O)cc2)C1=O | inactive | 
